Here are results for five compounds from ChEMBL document CHEMBL3124917, “Design, synthesis, and biological evaluation of deuterated C-aryl glycoside as a potent and long-acting renal sodium-dependent glucose cotransporter 2 inhibitor for the treatment of type 2 diabetes” (J Med Chem, 2014).

Data set [1] deals with Rattus norvegicus. Description: Antidiabetic activity in Sprague-Dawley rat assessed as urinary glucose excretion at 1 mg/kg, po administered 1 hr prior to glucose challenge measured after 1 to 24 hrs relative to dapagliflozin. The data set is classed as functional, Urine. Summed up: (§1)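 Overnight-fasted Sprague-Dawley rats, n = 3 per group, dosed 1 mg/kg by oral gavage in 30% PEG400; controls received vehicle. Oral glucose (2 g/kg, 10 mL/kg) given 1 h post-dose. Urine collected in metabolic cages at 0–4 and 4–24 h, glucose measured on a biochemistry analyzer. Expressed as % of reference positive control; mean ± SD.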

Data set [2] deals with Rattus norvegicus. Description: Antidiabetic activity in Sprague-Dawley rat assessed as urinary glucose excretion at 1 mg/kg, po administered 1 hr prior to glucose challenge measured after 4 to 24 hrs relative to dapagliflozin. The data set is classed as functional, Urine. An outline of the steps:
as §1

In data set [3] the test system is Rattus norvegicus. Description: Antidiabetic activity in Sprague-Dawley rat assessed as urinary glucose excretion at 1 mg/kg, po administered 1 hr prior to glucose challenge measured after 1 to 4 hrs relative to dapagliflozin. The data set is classed as functional, Urine. An outline of the steps: as §1
Data set [4] can be described thus: Half life in Sprague-Dawley rat at 3 mg/kg, po by LC-MS/MS analysis. It counts as ADME, organism-based. Particulars: in vivo. Details: dose 3 mg/kg, route oral. An outline of the steps:
(§2)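 Male Sprague-Dawley rats, n = 4 per group, overnight-fasted. Oral gavage of 3 or 1 mg/kg in 30% PEG400; i.v. arm at 1 mg/kg. Orbital plexus blood taken under ether at 0.083–24 h; plasma deproteinized and assayed by LC-MS/MS. Noncompartmental parameters derived; mean ± SD reported.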

Data set [5] can be described thus: AUC (0 to infinity) in Sprague-Dawley rat at 3 mg/kg, po by LC-MS/MS analysis. The data set is classed as ADME, organism-based. Details: time infinity, dose 3 mg/kg, route oral. The following applies: plasma. An outline of the steps:
as §2

Data set [6] is described as follows: Cmax in Sprague-Dawley rat at 3 mg/kg, po by LC-MS/MS analysis. It counts as ADME, organism-based. More on the design: dose 3 mg/kg, route oral. Particulars: in vivo. An outline of the steps:
as §2

The nature of data set [7]: Tmax in Sprague-Dawley rat at 3 mg/kg, po by LC-MS/MS analysis. Particulars: in vivo. It counts as ADME, organism-based. Details: dose 3 mg/kg, route oral. An outline of the steps: as §2
The target in data set [8] is T1, Sodium/glucose cotransporter 1 (Homo sapiens, UniProt P13866).
T1 sequence (P13866 whole entry): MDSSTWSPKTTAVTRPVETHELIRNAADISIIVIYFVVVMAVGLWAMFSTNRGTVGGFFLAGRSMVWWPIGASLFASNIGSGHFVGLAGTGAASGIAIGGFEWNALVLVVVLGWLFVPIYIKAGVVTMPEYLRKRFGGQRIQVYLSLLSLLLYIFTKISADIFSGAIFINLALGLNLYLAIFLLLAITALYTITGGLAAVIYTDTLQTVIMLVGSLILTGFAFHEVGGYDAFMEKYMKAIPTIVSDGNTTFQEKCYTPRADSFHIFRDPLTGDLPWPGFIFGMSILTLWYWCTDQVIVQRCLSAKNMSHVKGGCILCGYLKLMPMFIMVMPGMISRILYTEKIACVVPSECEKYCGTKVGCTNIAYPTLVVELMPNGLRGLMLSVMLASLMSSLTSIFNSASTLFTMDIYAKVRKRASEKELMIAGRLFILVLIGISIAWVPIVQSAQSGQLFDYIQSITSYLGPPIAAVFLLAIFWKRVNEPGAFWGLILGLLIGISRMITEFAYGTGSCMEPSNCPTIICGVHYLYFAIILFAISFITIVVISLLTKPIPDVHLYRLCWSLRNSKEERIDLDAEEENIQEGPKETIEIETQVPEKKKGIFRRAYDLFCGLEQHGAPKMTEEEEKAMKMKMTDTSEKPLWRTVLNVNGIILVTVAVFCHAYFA
As to the kind of experiment: Inhibition of full length human SGLT1 assessed as methyl-alpha-D-[U-14C]glucopyranoside uptake after 2 hrs by cell-based topcount scintillation counting analysis.

Data set [9] addresses T2, Sodium/glucose cotransporter 2 (Homo sapiens, UniProt P31639).
T2 sequence (P31639 whole entry): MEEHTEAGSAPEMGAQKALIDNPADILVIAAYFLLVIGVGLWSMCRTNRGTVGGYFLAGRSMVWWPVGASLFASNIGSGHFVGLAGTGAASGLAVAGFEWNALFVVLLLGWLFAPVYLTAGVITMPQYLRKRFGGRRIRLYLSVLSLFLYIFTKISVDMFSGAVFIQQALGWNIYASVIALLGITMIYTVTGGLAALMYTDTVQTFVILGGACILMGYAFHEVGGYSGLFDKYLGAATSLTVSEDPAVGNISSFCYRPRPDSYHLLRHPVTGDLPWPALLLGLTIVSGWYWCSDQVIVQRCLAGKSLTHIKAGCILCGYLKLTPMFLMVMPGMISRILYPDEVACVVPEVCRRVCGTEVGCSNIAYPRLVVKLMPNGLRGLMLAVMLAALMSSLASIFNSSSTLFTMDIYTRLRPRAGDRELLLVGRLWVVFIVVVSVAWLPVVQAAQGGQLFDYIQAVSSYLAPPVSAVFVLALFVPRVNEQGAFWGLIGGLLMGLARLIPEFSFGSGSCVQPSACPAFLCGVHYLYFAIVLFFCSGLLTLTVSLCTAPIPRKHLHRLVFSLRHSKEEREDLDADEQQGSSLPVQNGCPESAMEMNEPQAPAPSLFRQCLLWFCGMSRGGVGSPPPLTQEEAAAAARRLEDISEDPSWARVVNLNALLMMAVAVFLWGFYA
As to the kind of experiment: Inhibition of full length human SGLT2 assessed as methyl-alpha-D-[U-14C]glucopyranoside uptake after 1.5 hrs by cell-based topcount scintillation counting analysis.

Data set [10] concerns Canis familiaris. As to the kind of experiment: Antidiabetic activity in Beagle dog assessed as urinary glucose excretion at 0.03 mg/kg, po administered 1 hr prior to glucose challenge measured after 1 to 24 hrs relative to dapagliflozin. It counts as functional, Canis lupus familiaris, Urine. An outline of the steps: (§3)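 Overnight-fasted beagle dogs, n = 3 per group, given 0.03 mg/kg orally by gavage in 10% PEG400; vehicle controls received 10% PEG400. Oral glucose (2 g/kg, 5 mL/kg) given 1 h post-dose. Urine collected in metabolic cages at 0–8 and 8–24 h, glucose read on a biochemistry analyzer. Expressed as % of reference positive control; mean ± SD.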

Data set [11] relates to Canis familiaris. As to the kind of experiment: Antidiabetic activity in Beagle dog assessed as urinary glucose excretion at 0.03 mg/kg, po administered 1 hr prior to glucose challenge measured after 1 to 8 hrs relative to dapagliflozin. The data set is classed as functional, Canis lupus familiaris, Urine. Summed up: as §3
Data set [12] deals with Canis familiaris. Description: Antidiabetic activity in Beagle dog assessed as urinary glucose excretion at 0.03 mg/kg, po administered 1 hr prior to glucose challenge measured after 8 to 24 hrs relative to dapagliflozin. It counts as functional, Canis lupus familiaris, Urine. An outline of the steps: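 Overnight-fasted beagle dogs, n = 3 per group, given 0.03 mg/kg orally by gavage in 10% PEG400; vehicle controls received 10% PEG400. Oral glucose (2 g/kg, 5 mL/kg) given 1 h post-dose. Expressed as % of reference positive control; mean ± SD.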

The term half-life denotes how long it takes for the measured level to halve. High values mean slow loss, low ones fast loss. By AUC(0-inf) is commonly meant total exposure, with the tail of the curve extrapolated. For orientation: Cmax means the maximum level reached in the sampled fluid or tissue. Broadly, the Tmax is the time from dosing to the highest level. As to `[2H]C([2H])([2H])Oc1ccc(C([2H])([2H])c2cc([C@@H]3O[C@H](CO)[C@@H](O)[C@H](O)[C@H]3O)ccc2Cl)cc1`, the Activity in data set [1] stood at 2100 mg; in [2], 1990 mg; in data set [3], 101 mg. Further, the half-life in data set [4] was 5.66 h. For the same compound, the AUC(0-inf) in data set [5] came to 5350 ng·h/mL. The Cmax in [6] amounted to 1400 ng/mL. For the same compound, in data set [7], the Tmax was determined as 0.75 h.
A word on the IC50: it is the midpoint of a concentration-inhibition curve. Turning to `[2H]C([2H])([2H])Oc1ccc(C([2H])([2H])c2cc([C@]3([2H])O[C@H](CO)[C@@H](O)[C@H](O)[C@H]3O)ccc2Cl)cc1`, the Activity in data set [1] is 1650 mg; in data set [2] it was 1480 mg; in [3], 166 mg. The IC50 came out at 7 µM in [8] and 0.0068 µM in data set [9].
For `[2H]C([2H])([2H])C([2H])([2H])Oc1ccc(Cc2cc([C@@H]3O[C@H](CO)[C@@H](O)[C@H](O)[C@H]3O)ccc2Cl)cc1`, the Activity in data set [10] was 12000 mg; in data set [11], 3470 mg; in data set [1], 2300 mg; in [2], 2150 mg; in data set [3] it was 145 mg. This compound gave an AUC(0-inf) in data set [5] of 22600 ng·h/mL.
`[2H]C([2H])(C)Oc1ccc(Cc2cc([C@@H]3O[C@H](CO)[C@@H](O)[C@H](O)[C@H]3O)ccc2Cl)cc1`: the Activity in [1] is 2430 mg; in data set [2], 2310 mg; in [3], 119 mg. The compound also had an AUC(0-inf) in data set [5] of 20900 ng·h/mL.
`[2H][C@@]1(c2ccc(Cl)c(Cc3ccc(OCC)cc3)c2)O[C@H](CO)[C@@H](O)[C@H](O)[C@H]1O`: the Activity stood at 12700 mg in [10]; 8910 mg in data set [12]; 3760 mg in data set [11]; 2650 mg in [1]; 2460 mg in data set [2]; 193 mg in data set [3].
